Measured values reported in ChEMBL document CHEMBL3124905, “Isothiocoumarin-3-carboxylic acid derivatives: synthesis, anticancer and antitrypanosomal activity evaluation” (Eur J Med Chem, 2014).
Calls of active or inactive are those of the source. The calls are words filed in the database; no cut-off is given here.

Tests used:
Assay type in all cases: functional
[1] = system: Trypanosoma brucei brucei; assay: Antitrypanosomal activity against bloodstream form of Trypanosoma brucei brucei strain 90-13 assessed as inhibition of parasite growth at 10 ug/ml after 72 hrs by resazurin reduction test; conditions: strain 90-13, 72 h
Method in brief: (§1)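 Trypanosoma brucei brucei 90-13 bloodstream forms, grown in HMI9 with 10% FCS at 37 °C under 5% CO2. Log-phase parasites were seeded at 10^5 cells/mL with or without inhibitor, with stocks prepared in DMSO. After 72 h, resazurin was added and fluorescence was read at 530/590 nm after a further 4 h. Percent growth inhibition was calculated versus drug-free parasites, with DMSO as control.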

[2] = system: Trypanosoma brucei brucei; assay: Antitrypanosomal activity against bloodstream form of Trypanosoma brucei brucei strain 90-13 assessed as inhibition of parasite growth at 1 ug/ml after 72 hrs by resazurin reduction test; conditions: strain 90-13, 72 h; method in brief: as §1
SF-268 = assay: Anticancer activity against human SF268 cells assessed as cell growth at 100 uM after 48 hrs by SRB assay; conditions: SF-268, 48 h, read-out: Activity
Method in brief: (§2)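 NCI one-dose primary screen on a three-line panel (breast MCF7, lung NCI-H460, CNS SF-268). Cells were inoculated and preincubated 24–48 h, then exposed to a single concentration of 10−4 M for 48 h. The endpoint was sulforhodamine B protein staining, and results are expressed as percent growth relative to untreated control cells. Negative values denote cytotoxicity.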

NCI-H460 [3] = assay: Anticancer activity against human NCI-H460 cells assessed as cell growth at 100 uM after 48 hrs by SRB assay; conditions: NCI-H460, 48 h, read-out: Activity; method in brief: as §2
MCF7 = assay: Anticancer activity against human MCF7 cells assessed as cell growth at 100 uM after 48 hrs by SRB assay; conditions: MCF7, 48 h, read-out: Activity; method in brief: as §2
CCRF-CEM = assay: Growth inhibition of human CCRF-CEM cells after 48 hrs by SRB assay
Method in brief: (§3)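 NCI five-dose assay against the ~60-cell-line panel (nine cancer types). Tenfold dilutions from 10−4 to 10−8 M were used with continuous 48-h exposure and SRB absorbance readout. Percent growth was computed from time-zero, control and treated absorbances. GI50 is the concentration giving 50% lower net protein increase than controls. Values not reached are reported as beyond the tested range.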

MDA-MB-435 = assay: Growth inhibition of human MDA-MB-435 cells after 48 hrs by SRB assay; method in brief: as §3
[4] = (§4) Growth inhibition of human HOP92 cells after 48 hrs by SRB assay; conditions: HOP-92, 48 h; method in brief: as §3
SR = assay: Growth inhibition of human SR cells after 48 hrs by SRB assay
Method in brief: (§5)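 NCI ~60-cell-line five-dose screen. Cells were preincubated 24-48 h, then given compound at 10-fold dilutions from 10^-4 to 10^-8 M with 48 h continuous exposure. SRB protein stain was read by absorbance at time zero, in untreated control and with drug. GI50 was derived from [(Ti-Tz)/(C-Tz)]x100=50, TGI from Ti=Tz, and LC50 from [(Ti-Tz)/Tz]x100=-50.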

KM12 = assay: Growth inhibition of human KM12 cells after 48 hrs by SRB assay; method in brief: as §3
UACC-257 = assay: Growth inhibition of human UACC257 cells after 48 hrs by SRB assay; method in brief: as §5
HCC 2998 = assay: Growth inhibition of human HCC2998 cells after 48 hrs by SRB assay; method in brief: as §3
NCI/ADR-RES = assay: Growth inhibition of human NCI/ADR-RES cells after 48 hrs by SRB assay; method in brief: as §3
M14 = assay: Growth inhibition of human M14 cells after 48 hrs by SRB assay; method in brief: as §3
HOP69 = assay: Growth inhibition of human […] cells after 48 hrs by SRB assay; method in brief: as §3
SF-295 = assay: Growth inhibition of human SF295 cells after 48 hrs by SRB assay; method in brief: as §3
CAKI-1 = assay: Growth inhibition of human CAKI-1 cells after 48 hrs by SRB assay; method in brief: as §3
SK-MEL-5 = assay: Growth inhibition of human SK-MEL-5 cells after 48 hrs by SRB assay; method in brief: as §3
OVCAR-4 = assay: Growth inhibition of human OVCAR4 cells after 48 hrs by SRB assay; method in brief: as §3
LOX IMVI = assay: Growth inhibition of human LOXIMVI cells after 48 hrs by SRB assay; method in brief: as §3
786-0 [5] = assay: Growth inhibition of human 786-0 cells after 48 hrs by SRB assay; method in brief: as §3
OVCAR-3 = assay: Growth inhibition of human OVCAR3 cells after 48 hrs by SRB assay; method in brief: as §3
UO-31 = assay: Growth inhibition of human UO31 cells after 48 hrs by SRB assay; method in brief: as §5
ACHN = assay: Growth inhibition of human ACHN cells after 48 hrs by SRB assay; method in brief: as §3
EKVX = assay: Growth inhibition of human EKVX cells after 48 hrs by SRB assay; method in brief: as §3
OVCAR-5 = assay: Growth inhibition of human OVCAR5 cells after 48 hrs by SRB assay; method in brief: as §3
Malme-3M = assay: Growth inhibition of human MALME-3M cells after 48 hrs by SRB assay; method in brief: as §3
MOLT-4 = assay: Growth inhibition of human MOLT4 cells after 48 hrs by SRB assay; method in brief: as §3
SNB- = assay: Growth inhibition of human SNB cells after 48 hrs by SRB assay; method in brief: as §3
A549 = assay: Growth inhibition of human A549/ATCC cells after 48 hrs by SRB assay; method in brief: as §3
OVCAR-8 = assay: Growth inhibition of human OVCAR8 cells after 48 hrs by SRB assay; method in brief: as §3
BT-549 = assay: Growth inhibition of human BT549 cells after 48 hrs by SRB assay; method in brief: as §3
SF-539 = assay: Growth inhibition of human SF539 cells after 48 hrs by SRB assay; method in brief: as §3
RXF 393 = assay: Growth inhibition of human RXF393 cells after 48 hrs by SRB assay; method in brief: as §3
HOP-62 = assay: Growth inhibition of human HOP62 cells after 48 hrs by SRB assay; method in brief: as §3
TK-10 = assay: Growth inhibition of human TK10 cells after 48 hrs by SRB assay; method in brief: as §5
RPMI18226 = assay: Growth inhibition of human […] cells after 48 hrs by SRB assay; method in brief: as §3
HOP-92 = assay: as §4; method in brief: as §3
NCI-H460 [6] = assay: Growth inhibition of human NCI-H460 cells after 48 hrs by SRB assay; method in brief: as §3
U-251 = assay: Growth inhibition of human U251 cells after 48 hrs by SRB assay; method in brief: as §5
NCI-H23 = assay: Growth inhibition of human NCI-H23 cells after 48 hrs by SRB assay; method in brief: as §3
PC-3 = assay: Growth inhibition of human PC3 cells after 48 hrs by SRB assay; method in brief: as §3
HCT-116 = assay: Growth inhibition of human HCT116 cells after 48 hrs by SRB assay; method in brief: as §3
SNB-75 = assay: Growth inhibition of human SNB75 cells after 48 hrs by SRB assay; method in brief: as §3
MDA-MB-231 = assay: Growth inhibition of human MDA-MB-231/ATCC cells after 48 hrs by SRB assay; method in brief: as §3
UACC-62 = assay: Growth inhibition of human UACC62 cells after 48 hrs by SRB assay; method in brief: as §5
NCI-H322M = assay: Growth inhibition of human NCI-H322M cells after 48 hrs by SRB assay; method in brief: as §3
786-0 [7] = assay: Growth inhibition of human 786-O cells after 48 hrs by SRB assay; method in brief: as §3
NCI-H522 = assay: Growth inhibition of human NCI-H522 cells after 48 hrs by SRB assay; method in brief: as §3
Hs-578T = assay: Growth inhibition of human Hs 578T cells after 48 hrs by SRB assay; method in brief: as §3

CCOC(=O)c1cc2ccccc2c(=O)s1 showed an inhibition at 10 µg/mL [1] of -3.91% and an inhibition at 1 µg/mL [2] of 35.8%.

For O=C(Nc1ccccc1)c1cc2ccccc2c(=O)s1, the growth at 100 µM (SF-268) was 83%, the growth at 100 µM (NCI-H460 [3]) was 75% and the growth at 100 µM (MCF7) was 78%.

COC(=O)c1cc2ccc(OC)c(OC)c2c(=O)s1 showed a growth at 100 µM (SF-268) of 113%, a growth at 100 µM (NCI-H460 [3]) of 82% and a growth at 100 µM (MCF7) of 108%.

With COc1ccc2cc(C(=O)Nc3ccc(O)cc3)sc(=O)c2c1OC the GI50 (CCRF-CEM) was 5.62 µM, the TGI (CCRF-CEM; read-out: pTGI (converted)) was greater than 100 µM and the GI50 (MDA-MB-435; MDA-MB-435, 48 h) was 18.6 µM. It also gave a TGI (MDA-MB-435; MDA-MB-435, 48 h, read-out: pTGI (converted)) of 77.6 µM, a GI50 [4] of 17.8 µM and a TGI ([4]; read-out: pTGI (converted)) of 95.5 µM. It also gave a GI50 (SR) of 3.47 µM, a TGI (SR; read-out: pTGI (converted)) of 42.7 µM and a GI50 (KM12; KM12, 48 h) of 26.3 µM. It also gave a TGI (KM12; KM12, 48 h, read-out: pTGI) greater than 100 µM.

For COc1ccc2cc(C(=O)Nc3nccs3)sc(=O)c2c1OC, the pGI50 (UACC-257) was “inactive”, the pTGI (UACC-257) was “inactive” and the pGI50 (HCC 2998) was “inactive”. For the same molecule, the pTGI (HCC 2998) was “inactive”, the pGI50 (NCI/ADR-RES) was “inactive” and the pTGI (NCI/ADR-RES) was “inactive”. The pGI50 (M14) was “inactive”, the pTGI (M14) was “inactive” and the growth at 100 µM (SF-268) was 98%. For the same molecule, the pGI50 (HOP69) was “inactive”, the pTGI (HOP69) was “inactive” and the pGI50 (SF-295) was “inactive”. The pTGI (SF-295) was “inactive”, the pGI50 (CCRF-CEM) was “inactive” and the pTGI (CCRF-CEM) was “inactive”. The pGI50 (CAKI-1) was “inactive”, the pTGI (CAKI-1) was “inactive” and the growth at 100 µM (NCI-H460 [3]) was 94%. For the same molecule, the pGI50 (SK-MEL-5) was “inactive”, the pTGI (SK-MEL-5) was “inactive” and the pGI50 (OVCAR-4) was “inactive”. For the same molecule, the pTGI (OVCAR-4) was “inactive”, the pGI50 (LOX IMVI) was “inactive” and the pTGI (LOX IMVI) was “inactive”. For the same molecule, the pGI50 (786-0 [5]) was “inactive”, the pTGI (786-0 [5]) was “inactive” and the pGI50 (OVCAR-3) was “inactive”. For the same molecule, the pTGI (OVCAR-3) was “inactive”, the pGI50 (UO-31) was “inactive” and the pTGI (UO-31) was “inactive”. The pGI50 (ACHN) was “inactive”, the pTGI (ACHN) was “inactive” and the pGI50 (EKVX) was “inactive”. The pTGI (EKVX) was “inactive”, the pGI50 (OVCAR-5) was “inactive” and the pTGI (OVCAR-5) was “inactive”. For the same molecule, the pGI50 (Malme-3M) was “inactive”, the pTGI (Malme-3M) was “inactive” and the pGI50 (MOLT-4) was “inactive”. The pTGI (MOLT-4) was “inactive”, the pGI50 (SNB-) was “inactive” and the pTGI (SNB-) was “inactive”. The pGI50 (A549) was “inactive”, the pTGI (A549) was “inactive” and the pGI50 (OVCAR-8) was “inactive”. For the same molecule, the pTGI (OVCAR-8) was “inactive”, the pGI50 (BT-549) was “inactive” and the pTGI (BT-549) was “inactive”. The pGI50 (SF-539) was “inactive”, the pTGI (SF-539) was “inactive” and the pGI50 (RXF 393) was “inactive”. The pTGI (RXF 393) was “inactive”, the pGI50 (HOP-62) was “inactive” and the pTGI (HOP-62) was “inactive”. For the same molecule, the pGI50 (TK-10) was “inactive”, the pTGI (TK-10) was “inactive” and the pGI50 (MDA-MB-435) was “inactive”. The pTGI (MDA-MB-435) was “inactive”, the pGI50 (RPMI18226) was “inactive” and the pTGI (RPMI18226) was “inactive”. For the same molecule, the pGI50 (HOP-92) was “inactive”, the pTGI (HOP-92) was “inactive” and the pGI50 (NCI-H460 [6]) was “inactive”. The pTGI (NCI-H460 [6]) was “inactive”, the pGI50 (U-251) was “inactive” and the pTGI (U-251) was “inactive”. The pGI50 (SR) was “inactive”, the pTGI (SR) was “inactive” and the growth at 100 µM (MCF7) was 95%. The pGI50 (NCI-H23) was “inactive”, the pTGI (NCI-H23) was “inactive” and the pGI50 (PC-3) was “inactive”. The pTGI (PC-3) was “inactive”, the pGI50 (HCT-116) was “inactive” and the pTGI (HCT-116) was “inactive”. The pGI50 (SNB-75) was “inactive”, the pTGI (SNB-75) was “inactive” and the pGI50 (MDA-MB-231) was “inactive”. The pTGI (MDA-MB-231) was “inactive”, the pGI50 (UACC-62) was “inactive” and the pTGI (UACC-62) was “inactive”. The pGI50 (NCI-H322M) was “inactive”, the pTGI (NCI-H322M) was “inactive” and the pGI50 (786-0 [7]) was “inactive”. The pTGI (786-0 [7]) was “inactive”, the pGI50 (NCI-H522) was “inactive” and the pTGI (NCI-H522) was “inactive”. For the same molecule, the pGI50 (KM12) was “inactive”, the pTGI (KM12) was “inactive” and the pGI50 (Hs-578T) was “inactive”. For the same molecule, the pTGI (Hs-578T) was “inactive”.
